Measurements from ChEMBL document CHEMBL3124872, “Discovery and early development of TMC647055, a non-nucleoside inhibitor of the hepatitis C virus NS5B polymerase” (J Med Chem, 2014).
pEC50, pKd: −log10 of the molar value. Active and inactive are the calls of the source. The rule behind the calls is not given here.

How the values were obtained:
Hepatitis C virus [1] = assay: Antiviral activity against Hepatitis C virus harboring NS5B M423T mutant infected in human HuH7 by luciferase reporter gene assay; type: functional, organism-based; settings: Hepacivirus hominis; Huh-7
Hepatitis C virus [2] = assay: Antiviral activity against Hepatitis C virus harboring […] L31V mutant infected in human HuH7 by luciferase reporter gene assay; type: functional, organism-based; settings: Hepacivirus hominis; Huh-7
Hepatitis C virus [3] = assay: Antiviral activity against Hepatitis C virus genotype 2b infected in human HuH7 by transient replicon assay; type: functional, organism-based, Hepacivirus hominis; settings: Huh-7
Procedure, shortened: (§1)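 Transient replicon assay using chimeric replicons whose NS5B region is derived from patient isolates of the stated genotype.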

[4] = Binding affinity to Hepatitis C virus genotype 6a NS5B by surface plasmon resonance analysis; design: species or system Hepatitis C virus subtype 6a
Procedure, shortened: (§2)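 Surface plasmon resonance binding to NS5B polymerase of the stated genotype; association and dissociation rate constants measured, from which Kd and residence half-life were derived; median Kd reported.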

[5] = Selectivity ratio of EC50 for Hepatitis C virus genotype 2a to EC50 for wild-type Hepatitis C virus Con 1b; type: functional
Procedure, shortened: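 Transient replicon assay using chimeric replicons carrying NS5B from genotype 2a or 2b patient isolates. EC50 was compared with that against the genotype 1b replicon.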

Hepatitis C virus [6] = assay: Antiviral activity against Hepatitis C virus genotype 1b infected in human HuH7 by transient replicon assay; type: functional, organism-based, Hepacivirus hominis; settings: Huh-7; procedure, shortened: as §1
Homo sapiens [7] = assay: Toxicity in HCV genotype 1-infected patient assessed as effect on food consumption at 500 to 1000 mg, po bid for 5 days followed by morning dose on day 6; type: organism-based; settings: in vivo, 120 h
Procedure, shortened: (§3)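 HCV genotype 1-infected patients given oral b.i.d. doses of 500 or 1000 mg for 5 days plus a morning dose on day 6, in hydroxypropyl-β-cyclodextrin vehicle; adverse events with grading, laboratory parameters, vital signs, food consumption, appetite and ECG monitored.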

Homo sapiens [8] = assay: Toxicity in human assessed as effect on vital signs at 300 to 1250 mg, po bid for 5 days followed by morning dose on day 6; type: organism-based; settings: in vivo, 120 h
Procedure, shortened: (§4)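 Healthy volunteers given oral b.i.d. doses of 300, 1000 or 1250 mg for 5 days plus a morning dose on day 6, in hydroxypropyl-β-cyclodextrin vehicle; adverse events, laboratory parameters, vital signs, food consumption, appetite, ECG and plasma 4-β-hydroxycholesterol (CYP3A4 induction marker) monitored.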

[9] = Binding affinity to Hepatitis C virus Con 1b wild-type NS5B by surface plasmon resonance analysis; design: species or system Hepatitis C virus (isolate Con1); procedure, shortened: as §2
Hepatitis C virus [10] = assay: Antiviral activity against Hepatitis C virus genotype 1b infected in human assessed as log10 reduction in HCV RNA level at 500 mg, po bid for 5 days followed by morning dose on day 6 relative to control; type: functional, Hepacivirus hominis
Procedure, shortened: (§5)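 Oral b.i.d. dosing of HCV genotype 1-infected patients at 500 mg or 1000 mg for 5 days, plus a morning dose on day 6, in hydroxypropyl-β-cyclodextrin vehicle. Read-out was the median maximum decrease in plasma HCV RNA from baseline (log10), using patients with HCV RNA data available up to Day 6.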

Hepatitis C virus [11] = assay: Antiviral activity against Hepatitis C virus genotype 1a infected in human assessed as reduction in plasma HCV RNA level administered for 10 days measured on day 11; type: functional, organism-based; settings: Hepacivirus hominis, subtype 1a
Procedure, shortened: (§6)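 HCV genotype 1a- and 1b-infected patients received oral 1000 mg b.i.d. together with an NS3/4A protease inhibitor at 150 mg q.d. for 10 days. The read-out was the median decrease in plasma HCV RNA (log10 IU/mL) at day 11.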

[12] = Binding affinity to Hepatitis C virus genotype 5a NS5B by surface plasmon resonance analysis; design: species or system Hepatitis C virus subtype 5a; procedure, shortened: as §2
Homo sapiens [13] = assay: Drug metabolism in human assessed as CYP3A4-induced 4-beta-hydroxycholesterol level at 300 to 1250 mg, po bid for 5 days followed by morning dose on day 6; type: ADME, organism-based; settings: in vivo, 120 h; procedure, shortened: as §4
[14] = system: Hepatitis C virus subtype 1b
Homo sapiens [15] = assay: Toxicity in HCV genotype 1-infected patient assessed as grade-4 adverse events at 500 to 1000 mg, po bid for 5 days followed by morning dose on day 6; type: organism-based; settings: in vivo, 120 h; procedure, shortened: as §3
Hepatitis C virus [16] = assay: Antiviral activity against Hepatitis C virus genotype 1b harboring NS5B NNI-1 site V494A mutant infected in human HuH7 by luciferase reporter gene assay relative to wild-type HCV genotype 1b; type: functional, Hepacivirus hominis, Huh-7
Homo sapiens [17] = assay: Toxicity in human assessed as effect on laboratory parameters at 300 to 1250 mg, po bid for 5 days followed by morning dose on day 6; type: organism-based; settings: in vivo, 120 h; procedure, shortened: as §4
Homo sapiens [18] = assay: Toxicity in human assessed as grade-4 adverse events at 300 to 1250 mg, po bid for 5 days followed by morning dose on day 6; type: organism-based; settings: in vivo, 120 h
Procedure, shortened: (§7)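 Oral b.i.d. dosing for 5 days plus a single morning dose on day 6, in a hydroxypropyl-β-cyclodextrin vehicle. Healthy volunteers received 300, 1000 or 1250 mg; HCV genotype 1-infected patients received 500 or 1000 mg. Monitoring covered adverse events graded by severity, laboratory parameters, vital signs, food consumption, appetite and ECG.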

[19] = Cytotoxicity against human MT4 cells; type: cell-based
[20] = Binding affinity to Hepatitis C virus genotype 4a NS5B by surface plasmon resonance analysis; design: species or system Hepatitis C virus subtype 4a; procedure, shortened: as §2
Hepatitis C virus [21] = assay: Antiviral activity against Hepatitis C virus genotype 6a infected in human HuH7 by transient replicon assay; type: functional, organism-based, Hepacivirus hominis; settings: Huh-7; procedure, shortened: as §1
[22] = Cytotoxicity against human MRC5 cells after 3 days by resazurin-based fluorescence analysis; type: cell-based
Hepatitis C virus [23] = assay: Antiviral activity against Hepatitis C virus harboring […] D168V mutant infected in human HuH7 by luciferase reporter gene assay; type: functional, organism-based; settings: Hepacivirus hominis; Huh-7
Hepatitis C virus [24] = assay: Antiviral activity against Hepatitis C virus genotype 1b infected in human assessed as reduction in plasma HCV RNA level administered for 10 days measured on day 11; type: functional, organism-based; settings: Hepacivirus hominis; procedure, shortened: as §6
Homo sapiens [25] = assay: Toxicity in human assessed as effect on ECG profile at 300 to 1250 mg, po bid for 5 days followed by morning dose on day 6; type: organism-based; settings: in vivo, 120 h; procedure, shortened: as §4
Homo sapiens [26] = assay: Toxicity in human assessed as gastrointestinal side-effects at 300 to 1250 mg, po bid for 5 days followed by morning dose on day 6; type: organism-based; settings: in vivo, 120 h; procedure, shortened: as §7
[27] = Binding affinity to Hepatitis C virus genotype 3a NS5B by surface plasmon resonance analysis; design: species or system Hepatitis C virus subtype 3a; procedure, shortened: as §2
Hepatitis C virus [28] = assay: Antiviral activity against Hepatitis C virus genotype 1b infected in human HuH7 cells after 72 hrs by luciferase reporter gene assay; type: functional, organism-based, Hepacivirus hominis; settings: Huh-7, 72 h
Hepatitis C virus [29] = assay: Antiviral activity against Hepatitis C virus genotype 3a infected in human HuH7 by transient replicon assay; type: functional, organism-based, Hepacivirus hominis; settings: Huh-7; procedure, shortened: as §1
Homo sapiens [30] = assay: Toxicity in HCV genotype 1-infected patient assessed as effect on appetite at 500 to 1000 mg, po bid for 5 days followed by morning dose on day 6; type: organism-based; settings: in vivo, 120 h; procedure, shortened: as §3
Hepatitis C virus [31] = assay: Antiviral activity against Hepatitis C virus genotype 1a infected in human assessed as log10 reduction in HCV RNA level at 500 mg, po bid for 5 days followed by morning dose on day 6 relative to control; type: functional, Hepacivirus hominis, subtype 1a; procedure, shortened: as §5
Hepatitis C virus [32] = assay: Antiviral activity against Hepatitis C virus genotype 1b infected in human HuH7 assessed as rebound of replicon RNA at 3.75 uM preincubated for 2 weeks followed by 3 week rebound phase by RT-PCR analysis; type: functional, organism-based; settings: Hepacivirus hominis, Huh-7
Procedure, shortened: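 Clearance-and-rebound test in Huh7-Luc genotype 1b replicon cells. Cells were incubated with inhibitor (3.75 μM alone) for 14 days, then held for a 3-week rebound phase without inhibitor. Replicon RNA was followed for clearance and rebound.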

Q: Which results are given for `COc1ccc2c(c1)C=C1Cn3c-2c(C2CCCCC2)c2ccc(cc23)C(=O)NS(=O)(=O)N(C)CCOCCN(C)C1=O` [TMC-647055]?
A: Activity (Hepatitis C virus [1]): Active; Activity (Hepatitis C virus [2]): Active; pEC50 (Hepatitis C virus [3]): < 4.55; pKd [4]: 7.52; Ratio EC50 [5]: >200; pEC50 (Hepatitis C virus [6]): 7.57; Activity (Homo sapiens [7]): Non-toxic; Activity (Homo sapiens [8]): Non-toxic; pKd [9]: 8.39; FC (Hepatitis C virus [10]): 3.3; Activity (Hepatitis C virus [11]): Active; pKd [12]: 7.68; Drug metabolism (Homo sapiens [13]): Active; T1/2 [14]: 2.17 h; Activity (Homo sapiens [15]): Non-toxic; fold change (FC) (Hepatitis C virus [16]): 3; Activity (Homo sapiens [17]): Non-toxic; Activity (Homo sapiens [18]): Non-toxic; CC50 [19]: 28900 nM; pKd [20]: 8.70; pEC50 (Hepatitis C virus [21]): 6.95; CC50 at 72 h [22]: > 50000 nM; Activity (Hepatitis C virus [23]): Active; Activity (Hepatitis C virus [24]): Active; Activity (Homo sapiens [25]): Non-toxic; Activity (Homo sapiens [26]): Toxic; pKd [27]: 8.21; pEC50 (Hepatitis C virus [28]): 7.11; pEC50 (Hepatitis C virus [29]): 7.06; Activity (Homo sapiens [30]): Non-toxic; FC (Hepatitis C virus [31]): 1.4; Activity (Hepatitis C virus [32]): inactive
